Measurements published in ChEMBL document CHEMBL1148222, “Chemical constituents of Glycosmis arborea: three new carbazole alkaloids and their biological activity” (J Nat Prod, 2004).

Assays:
Assay type in all cases: cell-based
Raji [1] = experiment: Cytotoxicity against human Raji cells at 0.32 […] after 48 hrs by trypan blue staining method
Outline: (§1)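 Raji cells grown to 10^6 cells/mL, then resuspended in RPMI 1640 with 10% FCS. Medium held 4 mM n-butyric acid, 32 pmol TPA (20 ng/mL in DMSO) and test compound in DMSO. Culture ran 48 h at 37 °C. Viable cells were counted by hemocytometer with Trypan Blue exclusion. At least 60% survival is required for a valid EBV-EA reading.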

Raji [2] = experiment: Cytotoxicity against human Raji cells at 16 […] after 48 hrs by trypan blue staining method; outline: as §1
Raji [3] = experiment: Inhibition of TPA-induced EBV-early antigen activation in human Raji cells at 3.2 […] after 48 hrs relative to control; set-up: scale not given: the % may be the effect or the level left; settings: human gammaherpesvirus 4
Outline: (§2)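 Raji cells at 10^6 cells/mL were resuspended in RPMI 1640 with 10% FCS. Induction used 4 mM n-butyric acid plus 32 pmol TPA (20 ng/mL), with test compound in DMSO at mol ratios of 10–1000 to TPA. Cells were held 48 h at 37 °C. EA-positive cells were counted blind, at least 500 cells per assay, and expressed as % of the TPA-only control (100%) ± SD.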

Raji [4] = experiment: Cytotoxicity against human Raji cells at 3.2 […] after 48 hrs by trypan blue staining method; outline: as §1
Raji [5] = experiment: Inhibition of TPA-induced EBV-early antigen activation in human Raji cells at 16 […] after 48 hrs relative to control; set-up: scale not given: the % may be the effect or the level left; settings: human gammaherpesvirus 4; outline: as §2
Raji [6] = experiment: Inhibition of TPA-induced EBV-early antigen activation in human Raji cells at 0.32 […] after 48 hrs relative to control; set-up: scale not given: the % may be the effect or the level left; settings: human gammaherpesvirus 4; outline: as §2
Raji [7] = experiment: Cytotoxicity against human Raji cells at 32 […] after 48 hrs by trypan blue staining method; outline: as §1
Raji [8] = experiment: Inhibition of TPA-induced EBV-early antigen activation in human Raji cells at 32 […] after 48 hrs relative to control; set-up: scale not given: the % may be the effect or the level left; settings: human gammaherpesvirus 4; outline: as §2

Row | Compound | Activity (Raji [1]) | Activity (Raji [2]) | Activity (Raji [3]) | Activity (Raji [4]) | Activity (Raji [5]) | Activity (Raji [6]) | Activity (Raji [7]) | Activity (Raji [8])
1 | Cc1cc2c(cc1O)[nH]c1ccc3c(c12)C=CC(C)(C)O3 [GLYCOBORININE] | > 80% | > 80% | 73.7% | > 80% | 49.1% | 100% | 60% | 17.4%
2 | COc1ccc2[nH]c3cc(O)c(C)cc3c2c1CC=C(C)C [GLYBOMINE B] | > 80% | > 80% | 68.7% | > 80% | 46.7% | 96.4% | 60% | 15.3%
3 | CC(C)=CCc1c(O)ccc2[nH]c3cc(O)c(C)cc3c12 [GLYBOMINE C] | > 80% | > 80% | 68.9% | > 80% | 45.6% | 94.6% | 60% | 13.4%
4 | CC1=C(/C=C/C(C)=C/C=C/C(C)=C/C=C/C=C(C)/C=C/C=C(C)/C=C/C2=C(C)CCCC2(C)C)C(C)(C)CCC1 [BETA CAROTENE] | > 80% | > 80% | – | > 80% | – | 100% | 60% | 9.1%
5 | Cn1c(Cc2ccccc2)nc(=O)c2ccccc21 [ARBORINE] | > 80% | > 80% | 75.6% | > 80% | 40.4% | 100% | 60% | 12.7%
6 | COc1cccc2c(=O)c3ccoc3n(C)c12 | > 80% | > 80% | 79.5% | > 80% | 40.5% | 100% | 60% | 19.9%
7 | Cn1c2ccccc2c(=O)c2ccoc21 [ISODICTAMNINE] | > 80% | > 80% | 72.2% | > 80% | 40.3% | 100% | 60% | 18.4%
8 | COc1c2ccoc2nc2c(OC)cccc12 [GAMMA-FAGARINE] | > 80% | > 80% | 77.7% | > 80% | 38.2% | 100% | 60% | 15.4%
9 | COc1cc2c(c(O)c1OC)c(=O)c1ccccc1n2C [ARBORININE] | > 80% | > 80% | 74.3% | > 80% | 39.6% | 95.6% | 60% | 2.7%
10 | COc1ccc2[nH]c3cc(OC)c(C)cc3c2c1 [GLYCOZOLIDINE] | > 80% | > 80% | 76% | > 80% | 51.3% | 100% | 60% | 24.3%
